Calls of active or inactive are those of the source. The rule behind the calls is not given here.
Experiments:
[1] = biological target: T1, Chromodomain Y-like protein (Homo sapiens) (UniProt Q9Y232); test: Binding affinity to CDYL in human SH-SY5Y cells assessed as reduction in protein degradation incubated for 4 mins at 55 degC for 4 mins by CETSA; assay type: cell-based
T1 sequence (whole entry): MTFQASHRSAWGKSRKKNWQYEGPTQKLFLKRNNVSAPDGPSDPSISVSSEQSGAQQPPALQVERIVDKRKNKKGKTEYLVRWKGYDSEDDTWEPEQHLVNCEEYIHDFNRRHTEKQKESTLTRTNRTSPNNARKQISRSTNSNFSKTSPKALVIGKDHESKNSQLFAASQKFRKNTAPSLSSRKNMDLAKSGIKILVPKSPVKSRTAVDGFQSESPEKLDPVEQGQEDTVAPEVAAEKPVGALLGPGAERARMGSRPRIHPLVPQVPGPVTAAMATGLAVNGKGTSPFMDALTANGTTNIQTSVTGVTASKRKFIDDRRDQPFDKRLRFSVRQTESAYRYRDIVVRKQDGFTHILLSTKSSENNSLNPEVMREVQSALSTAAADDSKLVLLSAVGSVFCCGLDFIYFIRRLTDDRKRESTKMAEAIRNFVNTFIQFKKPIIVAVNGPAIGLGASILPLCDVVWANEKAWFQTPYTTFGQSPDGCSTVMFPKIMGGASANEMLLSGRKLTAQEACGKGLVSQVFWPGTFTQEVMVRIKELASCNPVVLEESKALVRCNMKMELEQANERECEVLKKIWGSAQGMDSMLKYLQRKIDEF
Method in brief: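 Lysates of SH-SY5Y cells, freeze-thawed three times, incubated with compound at 0–500 µM at 55 °C for 4 min. Supernatant isolated by centrifugation and CDYL read by immunoblot with densitometry.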

[2] = biological target: T2, Chromodomain Y-like protein (Mus musculus) (UniProt Q9WTK2); test: Inhibition of CDYL in C57BL/6 mouse hippocampal neurons assessed as induction of dendritic branching at 150 uM incubated for 24 hrs by DAPI staining confocal microscopic method
T2 sequence (whole entry): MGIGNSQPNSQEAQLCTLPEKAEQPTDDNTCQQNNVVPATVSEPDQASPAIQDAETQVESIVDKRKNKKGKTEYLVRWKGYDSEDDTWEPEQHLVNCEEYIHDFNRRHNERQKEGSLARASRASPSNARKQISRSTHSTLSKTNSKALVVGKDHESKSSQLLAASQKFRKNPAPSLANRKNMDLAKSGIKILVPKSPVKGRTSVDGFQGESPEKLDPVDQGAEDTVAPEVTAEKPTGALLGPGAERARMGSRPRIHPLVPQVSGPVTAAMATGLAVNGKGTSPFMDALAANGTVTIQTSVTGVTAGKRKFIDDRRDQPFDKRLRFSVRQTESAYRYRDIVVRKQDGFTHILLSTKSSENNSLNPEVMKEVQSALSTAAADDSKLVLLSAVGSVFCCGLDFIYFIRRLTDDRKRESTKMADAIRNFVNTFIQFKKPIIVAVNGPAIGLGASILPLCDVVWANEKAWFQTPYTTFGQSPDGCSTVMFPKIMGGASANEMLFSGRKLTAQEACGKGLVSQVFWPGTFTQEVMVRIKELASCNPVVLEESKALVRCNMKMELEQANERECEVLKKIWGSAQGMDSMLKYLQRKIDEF
Method in brief: (§1)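 Mouse hippocampal or cortical neurons on poly-D-lysine given 150 µM compound or DMSO at DIV 5 for 24 h, then fixed in 4% PFA. Stained for MAP2 with DAPI nuclei and imaged by confocal microscopy. Dendrite crossings counted by Sholl analysis at 10 µm intervals. Mean ± S.E.M. of triplicates, Student's t-test.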

[3] = biological target: T1, Chromodomain Y-like protein (Homo sapiens); test: Inhibition of CDYL in human SH-SY5Y cells assessed as decrease in enrichment of H3K27me3 at MYT1 promoter site at 150 uM incubated for 24 hrs by ChIP-qPCR analysis; assay type: cell-based
Method in brief: (§2)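 About 1×10^7 SH-SY5Y cells given 150 µM compound or DMSO for 24 h, fixed in 1% formaldehyde for 10 min. Chromatin immunoprecipitated overnight-style (12 h, 4 °C) with CDYL or H3K27me3 antibody, captured on Protein A/G beads, washed, decrosslinked at 65 °C. Promoter DNA quantified by qPCR, mean ± S.E.M. of triplicate experiments, Student's t-test.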

[4] = biological target: T1, Chromodomain Y-like protein (Homo sapiens); test: Inhibition of CDYL in human HEK293T cells assessed as increase in VGF mRNA expression at 50 to 200 uM incubated for 24 hrs by RT-qPCR analysis; assay type: cell-based
Method in brief: (§3)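 SH-SY5Y or HEK-293T cells grown in DMEM with 10% FBS and treated with compound for 24 h. mRNA quantified by SYBR green RT-qPCR after DNase treatment, 2^-ΔΔCt method with GAPDH as reference, relative to DMSO. Mean ± S.E.M. of triplicate experiments, Student's t-test.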

[5] = biological target: T3, Chromobox protein homolog 7 (Homo sapiens, UniProt O95931); test: Binding affinity to recombinant human N-terminal GST-tagged CBX7 (1 to 62 residues) expressed in Escherichia coli […] by SPR analysis
T3 sequence (O95931 whole entry): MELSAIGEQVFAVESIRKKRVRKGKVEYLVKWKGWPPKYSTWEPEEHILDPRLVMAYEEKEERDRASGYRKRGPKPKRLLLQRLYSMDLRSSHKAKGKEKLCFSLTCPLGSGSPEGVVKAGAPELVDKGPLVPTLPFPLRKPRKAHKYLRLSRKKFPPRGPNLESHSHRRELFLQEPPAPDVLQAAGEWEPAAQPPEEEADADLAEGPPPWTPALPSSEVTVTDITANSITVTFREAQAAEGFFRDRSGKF
Method in brief: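 Chromodomain expressed with N-terminal GST tag in E. coli BL21 (IPTG 0.2 mM at OD600 0.6–0.8, 28 C for 6 h), GSTrap purified, tag cleaved by PreScission protease, amine-coupled to CM5 chip at pH 4.0–4.5 (5000–10000 RU). […] Mean ± SD of at least two replicates, each in duplicate.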

[6] = biological target: T1, Chromodomain Y-like protein (Homo sapiens); test: Inhibition of CDYL in human HEK293T cells assessed as increase in BDNF mRNA expression at 50 to 200 uM incubated for 24 hrs by RT-qPCR analysis; assay type: cell-based; method in brief: as §3
[7] = biological target: T1, Chromodomain Y-like protein (Homo sapiens); test: Inhibition of CDYL in human SH-SY5Y cells assessed as decrease in enrichment of H3K27me3 at VGF promoter site at 150 uM incubated for 24 hrs by ChIP-qPCR analysis; assay type: cell-based; method in brief: as §2
[8] = biological target: T1, Chromodomain Y-like protein (Homo sapiens); test: Inhibition of CDYL in human SH-SY5Y cells assessed as decrease in enrichment of CDYL at BDNF promoter site at 150 uM incubated for 24 hrs by ChIP-qPCR analysis; assay type: cell-based; method in brief: as §2
[9] = biological target: T2, Chromodomain Y-like protein (Mus musculus); test: Inhibition of CDYL in C57BL/6 mouse cortical neurons assessed as induction of dendritic branching at 150 uM incubated for 24 hrs by DAPI staining confocal microscopic method; method in brief: as §1
SH-SY5Y [10] = test: Effect on enrichment of H3K27me3 at HOXA3 promoter site in human SH-SY5Y cells at 150 uM incubated for 24 hrs by ChIP-qPCR analysis; assay type: functional, cell-based; method in brief: as §2
SH-SY5Y [11] = test: Effect on CDYL recruitment onto HOXA3 promoter site in human SH-SY5Y cells at 150 uM incubated for 24 hrs by ChIP-qPCR analysis; assay type: functional, cell-based; method in brief: as §2

O=C(Cn1c(=O)oc2ccccc21)N1CCC(N2CCCC2)CC1
inhibition [1]: Dose-dependent effect | Activity [2]: Active | inhibition [3]: Active | Activity [4]: Active | Kd [5]: 16.2 µM | Activity [6]: Active | inhibition [7]: Active | inhibition [8]: Active | Activity [9]: Active | Activity (SH-SY5Y [10]): inactive | Activity (SH-SY5Y [11]): inactive
